ChEMBL document CHEMBL4725354 (J Med Chem, 2020)
The source made the active and inactive calls. No cut-off for these calls is given here.

Experiments:
[1] = Cytotoxicity against human A2780/ADR cells over expressing ABCB1 assessed as reduction in cell viability after 72 hrs by MTT assay; format: ADME, cell-based; settings: A2780/ADR cells overexpressing ABCB1
In short: (§1)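 MTT viability assay. Compound dilutions in culture medium (3.2 to 1000 µM as prepared). About 2,000 cells per well, 72 h at 37 °C, 5% CO2. Culture medium set as 100% and 10% DMSO as 0% viability. MTT added for 1 h, formazan dissolved in DMSO, absorbance read at 570 nm with 690 nm background. GI50 from nonlinear regression of absorbance vs log concentration; at least three independent experiments, duplicates, mean ± SEM.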

[2] = Cytotoxicity against MDCK2 cells assessed as reduction in cell viability after 72 hrs by MTT assay; format: cell-based, Canis lupus familiaris, MDCK-II; settings: dog; in short: as §1
[3] = Cytotoxicity against human A2780 cells assessed as reduction in cell viability after 72 hrs by MTT assay
MDCK-II [4] = experiment: Cytotoxicity against MDCK2 cells over expressing human ABCG2 at 10 uM assessed as reduction in cell viability after 72 hrs by MTT assay; format: ADME, cell-based, Canis lupus familiaris; settings: dog
In short: (§2)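 Single-concentration screen at 10 µM in MDCK II BCRP and parental MDCK II cells. MTT assay, 72 h at 37 °C, 5% CO2. Viability referenced to culture medium (100%) and 10% DMSO (0%). Mean ± SEM of at least three independent experiments with duplicates.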

[5] = Cytotoxicity against MDCK2 cells over expressing human ABCG2 assessed as reduction in cell viability after 72 hrs by MTT assay; format: ADME, cell-based, Canis lupus familiaris, MDCK-II; settings: dog, MDCK2 cells overexpressing human ABCG2; in short: as §1
ABCC1 = experiment: Therapeutic ratio of GI50 for Growth inhibition of MDCK2 cells over expressing human ABCC1 to IC50 for inhibition of human ABCC1 expressed in MDCK2 cells preincubated for 30 mins followed by calcein AM addition and measured every 60 secs for 60 mins by fluorescence assay; settings: dog, MDCK2 cells overexpressing human ABCC1, probe calcein AM
[6] = target: T1, Broad substrate specificity ATP-binding cassette transporter ABCG2 (Homo sapiens, UniProt Q9UNQ0); experiment: Inhibition of human ABCG2 expressed in MDCK2 cells co-expressing GFP preincubated for 15 mins followed by pheophorbideA addition and measured after 2 hrs by flow cytometric analysis; format: cell-based, MDCK-II
T1 sequence (Q9UNQ0 whole entry): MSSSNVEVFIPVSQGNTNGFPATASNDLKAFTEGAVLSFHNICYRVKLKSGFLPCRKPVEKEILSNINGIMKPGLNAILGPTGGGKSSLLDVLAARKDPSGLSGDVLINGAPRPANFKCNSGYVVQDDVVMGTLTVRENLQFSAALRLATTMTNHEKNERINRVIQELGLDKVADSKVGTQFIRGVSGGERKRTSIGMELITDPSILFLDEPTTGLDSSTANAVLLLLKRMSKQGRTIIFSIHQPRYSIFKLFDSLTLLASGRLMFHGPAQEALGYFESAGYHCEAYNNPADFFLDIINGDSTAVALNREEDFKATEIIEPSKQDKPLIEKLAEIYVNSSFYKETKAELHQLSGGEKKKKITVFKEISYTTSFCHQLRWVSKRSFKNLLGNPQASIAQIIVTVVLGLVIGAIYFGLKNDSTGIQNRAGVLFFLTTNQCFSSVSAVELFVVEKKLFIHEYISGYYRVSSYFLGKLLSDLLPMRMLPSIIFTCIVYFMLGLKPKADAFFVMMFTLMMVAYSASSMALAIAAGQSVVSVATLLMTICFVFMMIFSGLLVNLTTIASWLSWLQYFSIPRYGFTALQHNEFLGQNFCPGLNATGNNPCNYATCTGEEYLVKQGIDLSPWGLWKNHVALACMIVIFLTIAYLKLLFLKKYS
In short: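 Pheophorbide A added to 0.5 µM final and incubated 2 h. Read by flow cytometry (ex 488, em 695/50 nm); GFP expression checked at 525/30 nm. IC50 from 3- or 4-parameter logistic fit.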

ABCG2 [7] = experiment: Therapeutic ratio of GI50 for growth inhibition of MDCK2 cells over expressing human ABCG2 to IC50 for inhibition of human ABCG2 expressed in MDCK2 cells co-expressing GFP; settings: dog, MDCK2 cells overexpressing human ABCG2
MDCK-II [8] = experiment: Cytotoxicity against MDCK2 cells assessed as reduction in cell viability at 10 uM after 72 hrs by MTT assay; format: cell-based, Canis lupus familiaris; settings: dog; in short: as §2
ABCB1 = experiment: Therapeutic ratio of GI50 for Growth inhibition of A2780/ADR cells over expressing human ABCB1 to IC50 for inhibition of human ABCB1 expressed in A2780/ADR cells preincubated for 30 mins followed by calcein AM addition and measured every 60 secs for 60 mins by fluorescence assay; settings: A2780/ADR cells overexpressing human ABCB1, probe calcein AM
ABCG2 [9] = target: T2, ABCG2 (Homo sapiens, UniProt Q9UNQ0); experiment: Inhibition of human ABCG2 expressed in MDCK2 cells co-expressing GFP preincubated for 15 mins followed by pheophorbideA addition and measured after 2 hrs by flow cytometric analysis relative to control; format: cell-based, MDCK-II; settings: probe pheophorbide A, read-out: Imax
T2 sequence (Q9UNQ0 whole entry): T1 sequence (Q9UNQ0 whole entry)

[10] = Cytotoxicity against MDCK cells over expressing ABCC1 assessed as reduction in cell viability after 72 hrs by MTT assay; format: ADME, cell-based, Canis lupus familiaris, MDCK-II; settings: dog, MDCK cells overexpressing ABCC1; in short: as §1
[11] = target: ATP-dependent translocase ABCB1 (Homo sapiens, UniProt P08183); experiment: Inhibition of human ABCB1 expressed in A2780/ADR cells preincubated for 30 mins followed by calcein AM addition and measured every 60 secs for 60 mins by fluorescence assay; format: cell-based
In short: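 ABCB1 in A2780/ADR cells (kept resistant by one passage in 1 µM doxorubicin every 10 passages). 30,000 cells per well in Krebs-HEPES buffer, preincubated 30 min at 37 °C with inhibitor. Calcein AM added from a 3.125 µM solution. Fluorescence (ex 485, em 520 nm) read every 60 s for 60 min. Initial linear slopes vs log concentration fitted to give IC50.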

[12] = Up regulation of ABCG2 in MDCK2 cells at 0.5 uM after 4 days by Western blot analysis; format: functional, Canis lupus familiaris, MDCK-II; settings: time 4 day
In short: (§3)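 ABCG2-GFP MDCK II cells seeded in T25 flasks (86,000 for 4 days, 17,200 for 7 days). Exposed to modulator (10 nM) and/or SN-38 (0.5 µM) for 4 or 7 days. 15 µg protein run on stain-free 10% SDS-PAGE and transferred to PVDF. Probed with BXP-21 (1:200, overnight, 4 °C) and HRP secondary, ECL detection. Bands normalised to total protein and to the untreated control; one-sample t-test.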

[13] = Up regulation of ABCG2 in MDCK2 cells at 0.5 uM after 7 days by Western blot analysis; format: functional, Canis lupus familiaris, MDCK-II; settings: time 7 day; in short: as §3
MDCK-II [14] = experiment: Cytotoxicity against MDCK2 cells over expressing human ABCG2 assessed as reduction in cell viability at 0.5 uM by after 3 days by MTT assay; format: functional, cell-based; settings: Canis lupus familiaris, time 3.0 day
[15] = Effect on total ABCG2 in MDCK2 cells at 0.5 uM after 4 to 7 days by Western blot analysis; format: ADME, cell-based, Canis lupus familiaris; settings: dog, mdck-ii, time 4-7 day; in short: as §3

Sequence of ATP-dependent translocase ABCB1 (P08183 whole entry): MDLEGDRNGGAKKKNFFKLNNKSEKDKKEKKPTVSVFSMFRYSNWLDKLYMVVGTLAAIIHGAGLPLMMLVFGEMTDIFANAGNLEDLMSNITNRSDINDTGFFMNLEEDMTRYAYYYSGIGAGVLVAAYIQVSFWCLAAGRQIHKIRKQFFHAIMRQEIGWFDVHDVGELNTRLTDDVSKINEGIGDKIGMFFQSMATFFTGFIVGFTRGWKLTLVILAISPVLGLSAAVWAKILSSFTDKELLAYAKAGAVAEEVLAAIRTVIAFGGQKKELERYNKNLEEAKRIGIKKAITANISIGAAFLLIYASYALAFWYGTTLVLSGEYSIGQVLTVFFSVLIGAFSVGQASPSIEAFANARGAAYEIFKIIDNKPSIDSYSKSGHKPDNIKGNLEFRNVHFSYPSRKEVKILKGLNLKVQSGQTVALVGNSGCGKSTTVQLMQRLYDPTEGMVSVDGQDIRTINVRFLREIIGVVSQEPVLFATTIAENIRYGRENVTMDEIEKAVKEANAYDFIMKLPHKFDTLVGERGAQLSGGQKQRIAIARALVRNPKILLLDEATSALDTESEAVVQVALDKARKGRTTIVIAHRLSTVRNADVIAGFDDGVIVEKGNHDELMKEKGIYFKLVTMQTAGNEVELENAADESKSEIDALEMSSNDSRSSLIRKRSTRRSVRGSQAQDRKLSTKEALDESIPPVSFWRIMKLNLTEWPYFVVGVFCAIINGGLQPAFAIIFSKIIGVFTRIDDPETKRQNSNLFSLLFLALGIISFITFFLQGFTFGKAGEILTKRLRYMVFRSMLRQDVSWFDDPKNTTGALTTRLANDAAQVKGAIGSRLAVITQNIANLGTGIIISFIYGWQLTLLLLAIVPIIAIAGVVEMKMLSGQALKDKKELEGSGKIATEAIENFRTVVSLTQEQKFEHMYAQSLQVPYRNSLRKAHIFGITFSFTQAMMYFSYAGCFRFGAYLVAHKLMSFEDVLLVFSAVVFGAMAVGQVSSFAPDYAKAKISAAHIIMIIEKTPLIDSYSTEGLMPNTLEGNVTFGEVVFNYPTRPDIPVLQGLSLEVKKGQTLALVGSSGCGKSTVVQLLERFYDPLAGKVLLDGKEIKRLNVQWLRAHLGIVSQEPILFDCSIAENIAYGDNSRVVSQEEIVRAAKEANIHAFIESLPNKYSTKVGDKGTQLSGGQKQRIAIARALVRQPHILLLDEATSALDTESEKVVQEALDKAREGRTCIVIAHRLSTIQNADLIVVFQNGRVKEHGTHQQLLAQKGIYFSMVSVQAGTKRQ

IC50 [6] [µM]	Emax at 2 h (ABCG2 [9]) [%]	IC50 [11] [µM]	Compound	GI50 at 72 h [1] [µM]	GI50 at 72 h [2] [µM]	GI50 at 72 h [3] [µM]	Activity (MDCK-II [4])	GI50 at 72 h [5] [µM]	selectivity ratio (ABCC1)	selectivity ratio (ABCG2 [7])	Activity (MDCK-II [8])	selectivity ratio (ABCB1)	GI50 at 72 h [10] [µM]	fold change (FC) [12]	fold change (FC) [13]	Activity (MDCK-II [14])	Activity [15]
0.151	79	5.13	Cc1cc(Nc2ccc3ncccc3c2)nc(-c2ccccc2)n1	28.9	38.4	22.6	Non-Toxic	42.1	4.9	279	Non-Toxic	5.6	35.4	–	–	–	–
–	–	–	CCc1c2c(nc3ccc(O)cc13)-c1cc3c(c(=O)n1C2)COC(=O)C3(O)CC (configuration not stated)	–	–	–	–	–	–	–	–	–	–	2	5	inactive	Non-Toxic
